Measurements as given in ChEMBL document CHEMBL1649563, “Nukacin ISK-1, a bacteriostatic lantibiotic” (2009).
In brackets after ≈: the same amount, converted by molar mass. Activity calls are given as the source filed them. The calls are words filed in the database; no cut-off is given here.

Columns and labels:
Bacillus subtilis [1] = assay: Antibacterial activity against Bacillus subtilis JCM 1465 assessed as dissipation of membrane potential by fluorescence assay; format: functional, organism-based
Bacillus subtilis [2] = assay: Antibacterial activity against Bacillus subtilis JCM 1465 assessed as induction of pore formation-associated efflux of ATP by fluorescence assay; format: functional, organism-based
In short: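 ATP efflux from B. subtilis JCM 1465T cells treated with lantibiotic at 10× MIC, detected with a Lucifer-HS ATP detection kit. Run twice, representative data shown.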

Enterococcus faecalis = assay: Antibacterial activity against Enterococcus faecalis TUA 1344L; format: functional
In short: (§1)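 Spot-on-lawn method against each indicator strain, giving MIC. Activity determined at least twice per lantibiotic.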

Bacillus subtilis [3] = assay: Antibacterial activity against Bacillus subtilis JCM 1465 assessed as induction of pore formation-associated efflux of K+ ion by fluorescence assay; format: functional, organism-based
In short: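 K+ efflux from B. subtilis JCM 1465T cells exposed to lantibiotic at 10× MIC, measured with potassium-binding benzofuran isophthalate-AM (PBFI). Expressed relative to total K+ released after adding 1 μM nisin (100%). Run twice.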

Bacillus subtilis [4] = assay: Antibacterial activity against Bacillus subtilis JCM 1465 assessed as single arrangement of initial stage of septal orientation by microscopy; format: functional, organism-based
In short: (§2)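 B. subtilis JCM 1465T treated at 10× MIC for 90 min against an untreated control, then prepared for transmission electron microscopy. Longitudinal and cross sections examined.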

Bacillus subtilis [5] = assay: Antibacterial activity against Bacillus subtilis JCM 1465; format: functional; in short: as §1
Bacillus subtilis [6] = assay: Antibacterial activity against Bacillus subtilis JCM 1465 assessed as decrease in bacterial cell wall thickness by microscopy; format: functional, organism-based; in short: as §2
Micrococcus luteus = assay: Antibacterial activity against Micrococcus luteus IFO 12708; format: functional; in short: as §1
Lactobacillus sakei [7] = assay: Bacteriostatic against Lactobacillus sakei JCM 1157 assessed as decrease in cell viability after 24 hrs by turbidity assay; format: functional; settings: Latilactobacillus sakei
Lactococcus lactis = assay: Antibacterial activity against Lactococcus lactis ATCC 19435; format: functional; in short: as §1
Lactobacillus sakei [8] = assay: Antibacterial activity against Lactobacillus sakei JCM 1157; format: functional; settings: Latilactobacillus sakei; in short: as §1
Lactobacillus sakei [9] = assay: Bacteriostatic against Lactobacillus sakei JCM 1157 assessed as lysis of cell after 24 hrs by spectrophotometry; format: functional; settings: Latilactobacillus sakei
Staphylococcus carnosus = assay: Antibacterial activity against Staphylococcus carnosus TM300; format: functional; in short: as §1
Listeria innocua = assay: Antibacterial activity against Listeria innocua ATCC 33090; format: functional; in short: as §1
[10] = system: Lactiplantibacillus plantarum; assay: Antibacterial activity against Lactobacillus plantarum ATCC 14617; format: functional; settings: ATCC 14917, in the assay text read “ATCC 14917” for “ATCC 14617”; in short: as §1
Cell membrane = assay: Binding affinity to cell membrane of Bacillus subtilis JCM 1465 assessed as dissipation of nisin A-induced membrane potential
Bacillus subtilis [11] = assay: Antibacterial activity against Bacillus subtilis JCM 1465 assessed as detachment of plasma membrane from cell wall by microscopy; format: functional, organism-based; in short: as §2

Row | SMILES | Activity (Bacillus subtilis [1]) | Activity (Bacillus subtilis [2]) | MIC (Enterococcus faecalis) | Activity (Bacillus subtilis [3]) | Activity (Bacillus subtilis [4]) | MIC (Bacillus subtilis [5]) | Activity (Bacillus subtilis [6]) | MIC (Micrococcus luteus) | Activity (Lactobacillus sakei [7]) | MIC (Lactococcus lactis) | MIC (Lactobacillus sakei [8]) | Activity (Lactobacillus sakei [9]) | MIC (Staphylococcus carnosus) | MIC (Listeria innocua) | MIC [10] | Activity (Cell membrane) | Activity (Bacillus subtilis [11])
1 | C/C=C1\NC(=O)[C@H](Cc2ccccc2)NC(=O)[C@H](C(C)C)NC(=O)[C@H](Cc2ccccc2)NC(=O)[C@H](CCC(N)=O)NC(=O)[C@H](Cc2ccccc2)NC(=O)[C@@H]2CSC[C@@H](C(=O)N[C@@H](CO)C(=O)O)NC(=O)[C@H](CSC[C@@H]3NC(=O)[C@H](C(C)C)NC(=O)[C@@H](NC(=O)[C@@H]4CCCN4C(=O)[C@@H](NC(=O)[C@@H](NC(=O)CNC(=O)[C@H](CO)NC(=O)[C@H](CCCCN)NC(=O)[C@H](CCCCN)NC(=O)[C@@H](N)CCCCN)C(C)C)[C@@H](C)CC)[C@H](C)SC[C@H](NC(=O)[C@H](CC(=O)O)NC(=O)[C@H](Cc4cnc[nH]4)NC3=O)C(=O)N[C@@H](Cc3cnc[nH]3)C(=O)N[C@@H](CCSC)C(=O)N[C@@H](CC(N)=O)C(=O)N2)NC1=O | inactive | inactive | 4.16 µM (≈ 12.3 µg/mL) | inactive | Active | 0.26 µM (≈ 0.769 µg/mL) | Active | 2.08 µM (≈ 6.16 µg/mL) | Active | 0.52 µM (≈ 1.54 µg/mL) | 0.26 µM (≈ 0.769 µg/mL) | Active | 0.26 µM (≈ 0.769 µg/mL) | 16.6 µM (≈ 49.2 µg/mL) |  |  | 
2 | C=C(NC(=O)[C@@H](NC(=O)[C@H](Cc1cnc[nH]1)NC(=O)[C@@H](NC(=O)[C@H](CO)NC(=O)[C@@H]1CSC(C)[C@@H]2NC(=O)[C@H](C)NC(=O)[C@@H](NC(=O)N(CCCCN)C(=O)[C@H](CCCCN)NC(=O)[C@@H](CCSC)NC(=O)[C@H](CC(N)=O)NC(=O)[C@@H]3CSC(C)[C@H](NC(=O)[C@H](CCCCN)NC(=O)[C@@H]4CSC(C)[C@H](NC(=O)[C@@H]5CSC[C@H](NC(=O)/C(=C/C)NC(=O)[C@@H](N)[C@@H](C)CC)C(=O)N[C@@H](CC(C)C)C(=O)NC(=C)C(=O)N[C@@H](CC(C)C)C(=O)N5)C(=O)N5CCC[C@H]5C(=O)NCC(=O)N4)C(=O)NCC(=O)N[C@@H](C)C(=O)N[C@@H](CC(C)C)C(=O)N[C@H](CCSC)C(=O)NCC(=O)N3)C(C)SC[C@H](NC2=O)C(=O)N[C@@H](Cc2cnc[nH]2)C(=O)N1)[C@@H](C)CC)C(C)C)C(=O)N[C@@H](CCCCN)C(=O)O (stereo partly specified) |  | Active | 0.26 µM (≈ 0.902 µg/mL) | Active |  | 0.008 µM (≈ 0.0277 µg/mL) |  | 0.032 µM (≈ 0.111 µg/mL) |  | 0.065 µM (≈ 0.225 µg/mL) | 0.008 µM (≈ 0.0277 µg/mL) |  | 0.016 µM (≈ 0.0555 µg/mL) | 0.065 µM (≈ 0.225 µg/mL) | 1.04 µM (≈ 3.61 µg/mL) | Active | Active
